Results as given in ChEMBL document CHEMBL5058577, “EUbOPEN Chemogenomics Library 2 (Multiplex)” (2022).

Test system: U2OS
Assay: Multiplex assay against U2OS
Format: toxicity, cell-based
Conditions: human
Outline: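 Phenotypes for tubulin, mitochondrial mass and membrane permeability are expressed as per cents of healthy-nucleus cells. Cells were stained live at seeding with Hoechst33342, BioTracker Green Microtubule Cytoskeleton Dye, MitoTracker Red and Annexin V Alexa Fluor 680, then imaged after compound addition on a CQ1 microscope at 37°C and 5% CO2. Machine-learning gating in CellPathfinder separated Hoechst high-intensity objects from normal cells, divided normal cells by nuclear state (healthy, pyknosed, fragmented) and divided pyknosed cells into mitotic or apoptotic.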

[1] = 12 h, 1 µM, compound concentration 1 uM, replicate 1
[2] = 12 h, 1 µM, compound concentration 1 uM, replicate 2
[3] = 12 h, 10 µM, compound concentration 10 uM, replicate 1
[4] = 12 h, 10 µM, compound concentration 10 uM, replicate 2
[5] = 24 h, 1 µM, compound concentration 1 uM, replicate 1
[6] = 24 h, 1 µM, compound concentration 1 uM, replicate 2
[7] = 24 h, 10 µM, compound concentration 10 uM, replicate 1
[8] = 24 h, 10 µM, compound concentration 10 uM, replicate 2
[9] = 48 h, 1 µM, compound concentration 1 uM, replicate 1
[10] = 48 h, 1 µM, compound concentration 1 uM, replicate 2
[11] = 48 h, 10 µM, compound concentration 10 uM, replicate 1
[12] = 48 h, 10 µM, compound concentration 10 uM, replicate 2

Cc1sc2c(c1C)C(c1ccc(Cl)cc1)=N[C@H](CC(=O)OC(C)(C)C)c1nnc(C)n1-2
Population Apoptotic (%) [1]: 81% | Population Fragmented Nuclei (%) [1]: 28% | Population Healthy Nuclei (%) [1]: 63% | Population Hoechst High Intensity Objects (%) [1]: 2% | Population Membrane Permeable-Phenotype (%) [1]: 7% | Population Mitochondria Different-Phenotype (%) [1]: 4% | Population Mitotic Cells (%) [1]: 18% | Population Normal (%) [1]: 97% | Population Pyknosed Nuclei (%) [1]: 8% | Population Tubulin-Different-Phenotype (%) [1]: 4% | Total Cell Count [1]: 256 | Population Apoptotic (%) [2]: 71% | Population Fragmented Nuclei (%) [2]: 16% | Population Healthy Nuclei (%) [2]: 77% | Population Hoechst High Intensity Objects (%) [2]: 4% | Population Mitochondria Different-Phenotype (%) [2]: 2% | Population Mitotic Cells (%) [2]: 28% | Population Normal (%) [2]: 95% | Population Pyknosed Nuclei (%) [2]: 6% | Total Cell Count [2]: 120 | Population Apoptotic (%) [3]: 51% | Population Fragmented Nuclei (%) [3]: 32% | Population Healthy Nuclei (%) [3]: 56% | Population Hoechst High Intensity Objects (%) [3]: 2% | Population Membrane Permeable-Phenotype (%) [3]: 42% | Population Mitochondria Different-Phenotype (%) [3]: 35% | Population Mitotic Cells (%) [3]: 48% | Population Normal (%) [3]: 97% | Population Pyknosed Nuclei (%) [3]: 11% | Population Tubulin-Different-Phenotype (%) [3]: 39% | Total Cell Count [3]: 240 | Population Apoptotic (%) [4]: 90% | Population Fragmented Nuclei (%) [4]: 22% | Population Healthy Nuclei (%) [4]: 68% | Population Hoechst High Intensity Objects (%) [4]: 0% | Population Membrane Permeable-Phenotype (%) [4]: 13% | Population Mitochondria Different-Phenotype (%) [4]: 24% | Population Mitotic Cells (%) [4]: 10% | Population Normal (%) [4]: 100% | Population Pyknosed Nuclei (%) [4]: 8% | Population Tubulin-Different-Phenotype (%) [4]: 11% | Total Cell Count [4]: 118 | Population Apoptotic (%) [5]: 77% | Population Fragmented Nuclei (%) [5]: 22% | Population Healthy Nuclei (%) [5]: 69% | Population Hoechst High Intensity Objects (%) [5]: 0% | Population Membrane Permeable-Phenotype (%) [5]: 5% | Population Mitochondria Different-Phenotype (%) [5]: 1% | Population Mitotic Cells (%) [5]: 22% | Population Normal (%) [5]: 99% | Population Pyknosed Nuclei (%) [5]: 7% | Population Tubulin-Different-Phenotype (%) [5]: 1% | Total Cell Count [5]: 280 | Population Apoptotic (%) [6]: 75% | Population Fragmented Nuclei (%) [6]: 20% | Population Healthy Nuclei (%) [6]: 70% | Population Hoechst High Intensity Objects (%) [6]: 3% | Population Mitochondria Different-Phenotype (%) [6]: 2% | Population Mitotic Cells (%) [6]: 25% | Population Normal (%) [6]: 96% | Population Pyknosed Nuclei (%) [6]: 8% | Population Tubulin-Different-Phenotype (%) [6]: 2% | Total Cell Count [6]: 149 | Population Apoptotic (%) [7]: 83% | Population Fragmented Nuclei (%) [7]: 29% | Population Healthy Nuclei (%) [7]: 57% | Population Hoechst High Intensity Objects (%) [7]: 2% | Population Membrane Permeable-Phenotype (%) [7]: 17% | Population Mitochondria Different-Phenotype (%) [7]: 17% | Population Mitotic Cells (%) [7]: 16% | Population Normal (%) [7]: 97% | Population Pyknosed Nuclei (%) [7]: 13% | Population Tubulin-Different-Phenotype (%) [7]: 8% | Total Cell Count [7]: 280 | Population Apoptotic (%) [8]: 76% | Population Fragmented Nuclei (%) [8]: 24% | Population Healthy Nuclei (%) [8]: 65% | Population Hoechst High Intensity Objects (%) [8]: 0% | Population Membrane Permeable-Phenotype (%) [8]: 7% | Population Mitochondria Different-Phenotype (%) [8]: 25% | Population Mitotic Cells (%) [8]: 23% | Population Normal (%) [8]: 99% | Population Pyknosed Nuclei (%) [8]: 10% | Population Tubulin-Different-Phenotype (%) [8]: 3% | Total Cell Count [8]: 130 | Population Apoptotic (%) [9]: 77% | Population Fragmented Nuclei (%) [9]: 20% | Population Healthy Nuclei (%) [9]: 72% | Population Hoechst High Intensity Objects (%) [9]: 1% | Population Membrane Permeable-Phenotype (%) [9]: 5% | Population Mitochondria Different-Phenotype (%) [9]: 2% | Population Mitotic Cells (%) [9]: 22% | Population Normal (%) [9]: 98% | Population Pyknosed Nuclei (%) [9]: 6% | Population Tubulin-Different-Phenotype (%) [9]: 2% | Total Cell Count [9]: 415 | Population Apoptotic (%) [10]: 96% | Population Fragmented Nuclei (%) [10]: 21% | Population Healthy Nuclei (%) [10]: 64% | Population Hoechst High Intensity Objects (%) [10]: 3% | Population Membrane Permeable-Phenotype (%) [10]: 7% | Population Mitochondria Different-Phenotype (%) [10]: 7% | Population Mitotic Cells (%) [10]: 3% | Population Normal (%) [10]: 96% | Population Pyknosed Nuclei (%) [10]: 14% | Population Tubulin-Different-Phenotype (%) [10]: 5% | Total Cell Count [10]: 228 | Population Apoptotic (%) [11]: 86% | Population Fragmented Nuclei (%) [11]: 23% | Population Healthy Nuclei (%) [11]: 57% | Population Hoechst High Intensity Objects (%) [11]: 2% | Population Membrane Permeable-Phenotype (%) [11]: 11% | Population Mitochondria Different-Phenotype (%) [11]: 7% | Population Mitotic Cells (%) [11]: 13% | Population Normal (%) [11]: 97% | Population Pyknosed Nuclei (%) [11]: 18% | Population Tubulin-Different-Phenotype (%) [11]: 5% | Total Cell Count [11]: 342 | Population Apoptotic (%) [12]: 89% | Population Fragmented Nuclei (%) [12]: 20% | Population Healthy Nuclei (%) [12]: 68% | Population Hoechst High Intensity Objects (%) [12]: 1% | Population Mitochondria Different-Phenotype (%) [12]: 8% | Population Mitotic Cells (%) [12]: 10% | Population Normal (%) [12]: 98% | Population Pyknosed Nuclei (%) [12]: 11% | Population Tubulin-Different-Phenotype (%) [12]: 3% | Total Cell Count [12]: 174
